In assay [1] the target is T1, 5-hydroxytryptamine receptor 2A (Homo sapiens, UniProt P28223). The assay is described as follows: Displacement of [3H]-ketanserin from human recombinant 5HT-2A receptor expressed in CHOK1 cell membranes at 10 uM after 60 mins relative to control. The following applies: CHO-K1. Put shortly:
(§1)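 Buffer was 50 mM Tris-HCl pH 7.4 with 5 mM CaCl2 and 0.1% ascorbic acid. Test compound added at a range of concentrations.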

The target of assay [2] is T2, 5-hydroxytryptamine receptor 2C (Homo sapiens) (UniProt P28335).
T2 sequence (whole entry): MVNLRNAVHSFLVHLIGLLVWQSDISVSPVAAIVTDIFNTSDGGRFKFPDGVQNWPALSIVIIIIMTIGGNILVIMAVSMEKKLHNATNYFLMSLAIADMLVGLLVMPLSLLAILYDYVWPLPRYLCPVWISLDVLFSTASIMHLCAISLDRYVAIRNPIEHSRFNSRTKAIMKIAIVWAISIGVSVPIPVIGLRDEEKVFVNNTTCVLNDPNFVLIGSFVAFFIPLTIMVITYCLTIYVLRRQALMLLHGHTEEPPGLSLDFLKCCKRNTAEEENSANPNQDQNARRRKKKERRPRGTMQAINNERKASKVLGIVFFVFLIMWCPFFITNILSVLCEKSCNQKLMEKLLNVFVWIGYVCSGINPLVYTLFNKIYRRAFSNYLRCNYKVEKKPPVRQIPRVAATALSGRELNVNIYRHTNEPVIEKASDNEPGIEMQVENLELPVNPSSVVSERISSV
As to the kind of experiment: Displacement of [3H]-mesulergine from human recombinant 5HT-2C receptor expressed in CHOK1 cell membranes at 10 uM after 30 mins relative to control. The following applies: CHO-K1. Put shortly: (§2)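 Frozen CHO-K1 membranes expressing recombinant human 5-HT2C incubated with 1 nM [3H]mesulergine in 50 mM Tris-HCl pH 7.4 containing 0.1% ascorbic acid and pargyline. Mianserin defined nonspecific binding.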

Assay [3] deals with T1, 5-hydroxytryptamine receptor 2A. As to the kind of experiment: Displacement of [3H]-ketanserin from human recombinant 5HT-2A receptor expressed in CHOK1 cell membranes after 60 mins. On the set-up: species or system CHO-K1. Put shortly:
as §1

For assay [4], the target named is T3, 5-hydroxytryptamine receptor 2C (Homo sapiens, UniProt P28335).
T3 sequence (P28335 whole entry): T2 sequence (whole entry)
The assay is described as follows: Displacement of [3H]-mesulergine from human recombinant 5HT-2C receptor expressed in CHOK1 cell membranes after 30 mins. Further details: species or system CHO-K1. Put shortly:
as §2

T1 sequence (P28223 whole entry): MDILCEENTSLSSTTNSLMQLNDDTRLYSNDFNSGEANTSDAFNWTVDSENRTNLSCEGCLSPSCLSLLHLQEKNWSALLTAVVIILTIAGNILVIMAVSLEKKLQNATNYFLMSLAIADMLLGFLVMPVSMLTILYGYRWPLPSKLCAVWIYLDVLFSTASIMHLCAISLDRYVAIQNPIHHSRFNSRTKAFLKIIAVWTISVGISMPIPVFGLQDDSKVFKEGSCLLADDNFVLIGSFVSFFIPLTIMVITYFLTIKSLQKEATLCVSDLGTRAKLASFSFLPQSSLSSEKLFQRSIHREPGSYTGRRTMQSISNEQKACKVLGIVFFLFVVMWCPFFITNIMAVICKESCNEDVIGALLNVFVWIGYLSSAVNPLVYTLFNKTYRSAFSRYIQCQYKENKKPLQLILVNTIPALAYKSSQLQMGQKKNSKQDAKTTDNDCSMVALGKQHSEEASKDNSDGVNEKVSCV

As for `Fc1ccc(Nc2nc(N3CCN(c4ccc(F)cc4)CC3)nc3[nH]ncc23)cc1`, the inhibition in assay [1] was found to be 94%; in assay [2] it was 96%. Further, the 50% inhibitory concentration (IC50) worked out at 17.9 nM in assay [3] and 148 nM in assay [4].

For the compound `Fc1ccc(Nc2nc(NCCN3CCOCC3)nc3[nH]ncc23)cc1`, the values for the inhibition in assay [1] and in assay [2] were 51% and 35%, respectively. Moreover, the figures for the IC50 in assay [3] and in assay [4] were 9740 nM and more than 10000 nM, respectively.

Take `COc1ccccc1N1CCN(c2nc(Nc3ccc(F)cc3)c3cn[nH]c3n2)CC1`: the inhibition amounted to 93% in assay [1] and 78% in assay [2]. Besides, the 50% inhibitory concentration (IC50) in assay [3] stood at 1380 nM; in assay [4] it was 1730 nM.

Turning to `COCCNc1nc(Nc2ccc(F)cc2)c2cn[nH]c2n1`, the inhibition in assay [1] is 25%; in assay [2], 18%. In addition, the IC50 in assay [3] and in assay [4] was more than 10000 nM throughout.

With `C=CCNc1nc(Nc2ccc(F)cc2)c2cn[nH]c2n1`, the inhibition in assay [1] was found to be 60%; in assay [2], 41%. Besides, the results for the half-maximal inhibitory concentration (IC50) in assay [3] and in assay [4] were 6580 nM and more than 10000 nM, respectively.

For `Fc1ccc(Nc2nc(N3CCOCC3)nc3[nH]ncc23)cc1`, the inhibition turned out to be 83% in assay [1] and 81% in assay [2]. The results for the 50% inhibitory concentration (IC50) in assay [3] and in assay [4] were 2620 nM and 2070 nM, respectively.

Take `OCCN1CCN(c2nc(Nc3ccc(F)cc3)c3cn[nH]c3n2)CC1`: the inhibition in assay [1] stood at 100%; in assay [2], 97%. Further, the half-inhibitory concentration (IC50) in assay [3] was determined as 163 nM; in assay [4], 494 nM.

Consider `COCCCNc1nc(Nc2ccc(F)cc2)c2cn[nH]c2n1`, for which the inhibition in assay [1] was 67%; in assay [2], 28%. Also, the IC50 is 5280 nM in assay [3] and more than 10000 nM in assay [4].

For the compound `CN1CCN(c2nc(Nc3ccccc3)c3cn[nH]c3n2)CC1`, the inhibition in assay [1] and in assay [2] was 100% in each case. In addition, the half-inhibitory concentration (IC50) in assay [3] worked out at 25.1 nM; in assay [4], 86.9 nM.

Regarding `Fc1ccc(Nc2nc(NC3CCCCC3)nc3[nH]ncc23)cc1`, the inhibition in assay [1] worked out at 73%; in assay [2], 62%. Besides, the IC50 in assay [3] is 3670 nM; in assay [4], 5710 nM.

Take `COc1ccc(Nc2nc(Cc3ccccc3)nc3c2CCNCC3)cc1`: the IC50 was determined as 57.4 nM in assay [3] and 269 nM in assay [4].

On to `COc1cccc(Nc2nc(N3CCN(C)CC3)nc3[nH]ncc23)c1`, for which the inhibition in assay [1] and in assay [2] was 100% each time. Besides, the concentration for half-maximal inhibition (IC50) was found to be 9.1 nM in assay [3] and 7.8 nM in assay [4].

`CN1CCN(c2nc3c(c(OCc4ccco4)n2)CCNCC3)CC1`: the IC50 in assay [3] worked out at 2630 nM; in assay [4], 1260 nM.

In the case of `CCCNc1nc(Nc2ccccc2)c2cn[nH]c2n1`, the inhibition in assay [1] was 30%; in assay [2], 29%. In addition, the IC50 in assay [3] and in assay [4] was more than 10000 nM in each case.

For `Cc1ccc(CNc2nc(Nc3ccc(F)cc3)c3cn[nH]c3n2)cc1`, the inhibition came out at 93% in assay [1] and 66% in assay [2]. Moreover, the IC50 in assay [3] was 947 nM; in assay [4] it was 5830 nM.

`CC1CCN(c2nc(Nc3ccc(F)cc3)c3cn[nH]c3n2)CC1`: the inhibition in assay [1] turned out to be 83%; in assay [2], 86%. In addition, the 50% inhibitory concentration (IC50) is 3670 nM in assay [3] and 1500 nM in assay [4].

Turning to `COc1nc(N2CCN(C)CC2)nc2c1CCNCC2`, the half-maximal inhibitory concentration (IC50) in assay [3] and in assay [4] was more than 10000 nM in each case.

Turning to `CCN(CC)c1nc(Nc2ccc(Cl)cc2)c2cn[nH]c2n1`, the figures for the inhibition in assay [1] and in assay [2] were 86% and 80%, respectively. Further, the IC50 in assay [3] was found to be 1890 nM; in assay [4], 991 nM.

Regarding `CN(C)c1nc(Nc2ccc(F)cc2)c2cn[nH]c2n1`, the inhibition in assay [1] was found to be 79%; in assay [2], 66%. The IC50 worked out at 4880 nM in assay [3] and 4030 nM in assay [4].

On to `CNc1nc(Nc2ccc(F)cc2)c2cn[nH]c2n1`, for which the inhibition amounted to 49% in assay [1] and 51% in assay [2]. For the same compound, the half-maximal inhibitory concentration (IC50) in assay [3] was more than 10000 nM; in assay [4] it was 7790 nM.

Consider `CC1CC(C)CN(c2nc(Nc3ccc(F)cc3)c3cn[nH]c3n2)C1` (centres undefined), for which the inhibition in assay [1] amounted to 75%; in assay [2] it was 67%. Further, the results for the half-maximal inhibitory concentration (IC50) in assay [3] and in assay [4] were 5870 nM and 3820 nM, respectively.

Take `OCCCNc1nc(Nc2ccc(F)cc2)c2cn[nH]c2n1`: the inhibition in assay [1] was found to be 26%; in assay [2], 5%. Besides, the concentration for half-maximal inhibition (IC50) in assay [3] and in assay [4] was more than 10000 nM in each case.

For the compound `CCN(CC)c1nc(Nc2ccc(C)c(C)c2)c2cn[nH]c2n1`, the figures for the inhibition in assay [1] and in assay [2] were 85% and 52%, respectively. Moreover, the IC50 in assay [3] is 2750 nM; in assay [4] it was 8490 nM.

As for `CN1CCN(c2nc(Nc3ccc(Cl)cc3)c3cn[nH]c3n2)CC1`, the inhibition in assay [1] and in assay [2] was 100% throughout. In addition, the concentration for half-maximal inhibition (IC50) in assay [3] was 28.8 nM; in assay [4] it was 29.4 nM.

On to `COc1ccc(Nc2nc(N3CCN(c4ccc(F)cc4)CC3)nc3[nH]ncc23)cc1`, for which the inhibition in assay [1] was determined as 92%; in assay [2], 86%. Besides, the results for the IC50 in assay [3] and in assay [4] were 696 nM and 1180 nM, respectively.

With `CCN(CC)c1nc(Nc2cccc(OC)c2)c2cn[nH]c2n1`, the inhibition in assay [1] worked out at 87%; in assay [2], 61%. For the same compound, the IC50 in assay [3] amounted to 2080 nM; in assay [4], 5420 nM.

Consider `CN1CCN(c2nc(Nc3ccc(F)cc3)c3cn[nH]c3n2)CC1`, for which the inhibition in assay [1] and in assay [2] was 100% each time. Also, the half-maximal inhibitory concentration (IC50) in assay [3] was 24.2 nM; in assay [4] it was 85.8 nM.

As for `CCN(CC)c1nc(Nc2ccc(F)cc2)c2cn[nH]c2n1`, the inhibition in assay [1] came to 84%; in assay [2], 76%. Also, the IC50 in assay [3] came to 4530 nM; in assay [4], 3310 nM.

Regarding `Fc1ccc(Nc2nc(NCc3ccccc3)nc3[nH]ncc23)cc1`, the inhibition in assay [1] is 85%; in assay [2], 82%. The 50% inhibitory concentration (IC50) came out at 1270 nM in assay [3] and 2590 nM in assay [4].

Regarding `Fc1ccc(Nc2nc(N3CCCCC3)nc3[nH]ncc23)cc1`, the inhibition in assay [1] worked out at 86%; in assay [2], 89%. The results for the half-maximal inhibitory concentration (IC50) in assay [3] and in assay [4] were 2200 nM and 1300 nM, respectively.

As to `Fc1ccc(Nc2nc(N3CCN(Cc4ccccc4)CC3)nc3[nH]ncc23)cc1`, the inhibition in assay [1] came to 100%; in assay [2], 96%. For the same compound, the IC50 is 52.2 nM in assay [3] and 836 nM in assay [4].

Turning to `CCNc1nc(Nc2ccc(F)cc2)c2cn[nH]c2n1`, the inhibition in assay [1] stood at 39%; in assay [2], 23%. Also, the half-inhibitory concentration (IC50) in assay [3] and in assay [4] was more than 10000 nM in each case.

Turning to `CCNc1nc(Nc2ccccc2)c2cn[nH]c2n1`, the inhibition was 6% in assay [1] and 15% in assay [2]. In addition, the 50% inhibitory concentration (IC50) in assay [3] and in assay [4] was more than 10000 nM each time.

In the case of `CN1CCN(c2ncc3c(n2)CCNCC3)CC1`, the concentration for half-maximal inhibition (IC50) in assay [3] and in assay [4] was more than 10000 nM each time.

As to `CCN(CC)c1nc(Nc2ccccc2C)c2cn[nH]c2n1`, the inhibition was 66% in assay [1] and 88% in assay [2]. The IC50 in assay [3] was found to be 4580 nM; in assay [4] it was 242 nM.

In the case of `CN1CCc2nc(N3CCN(C)CC3)nc(Nc3ccc(F)cc3)c2CC1`, the results for the IC50 in assay [3] and in assay [4] were 684 nM and 779 nM, respectively.

Values taken from ChEMBL document CHEMBL2390866, “Novel pyrimidoazepine analogs as serotonin 5-HT(2A) and 5-HT(2C) receptor ligands for the treatment of obesity” (Eur J Med Chem, 2013).
